According to ChEMBL document CHEMBL1130231, “Betidamino acid scan of the GnRH antagonist acyline” (J Med Chem, 1997):
Active and inactive are the calls of the source. The calls are words filed in the database; no cut-off is given here.

Key:
Rattus norvegicus [1] = experiment: Ratio of ovulated rats to total number of rats determined in a anti-ovulatory assay by administering 250 microg of compound; 6/8; type: functional, organism-based
Rattus norvegicus [2] = experiment: Ratio of ovulated rats to total number of rats determined in a anti-ovulatory assay by administering 1 microg of compound; 8/8; type: functional, organism-based
Rattus norvegicus [3] = experiment: Ratio of ovulated rats to total number of rats determined in a anti-ovulatory assay by administering 2.5 microg of compound; 0/8; type: functional, organism-based
Rattus norvegicus [4] = experiment: Ratio of ovulated rats to total number of rats determined in a anti-ovulatory assay by administering 5 microg of compound; 0/8; type: functional, organism-based
Rattus norvegicus [5] = experiment: Ratio of ovulated rats to total number of rats determined in a anti-ovulatory assay by administering 2.5 microg of compound; 2/8; type: functional, organism-based
Rattus norvegicus [6] = experiment: Ratio of ovulated rats to total number of rats determined in a anti-ovulatory assay by administering 10 microg of compound; 0/8; type: functional, organism-based
[7] = target: T1, Gonadotropin-releasing hormone receptor (Rattus norvegicus, UniProt P30969); experiment: Inhibition of binding of radiolabeled histrelin to Gonadotropin-releasing hormone receptor (GnRHr) in rat pituitary gland membranes; type: cell membranes, Membrane
T1 sequence (P30969 whole entry): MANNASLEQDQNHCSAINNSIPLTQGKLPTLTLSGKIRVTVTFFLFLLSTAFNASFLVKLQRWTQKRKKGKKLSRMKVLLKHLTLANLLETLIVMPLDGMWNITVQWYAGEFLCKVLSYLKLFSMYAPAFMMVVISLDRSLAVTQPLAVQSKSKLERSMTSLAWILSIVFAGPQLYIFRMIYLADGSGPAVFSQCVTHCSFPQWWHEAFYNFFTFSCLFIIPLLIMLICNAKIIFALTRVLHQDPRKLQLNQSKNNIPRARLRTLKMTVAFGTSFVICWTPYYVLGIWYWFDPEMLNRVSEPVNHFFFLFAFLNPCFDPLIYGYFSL
In short: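 Rat anterior pituitary membranes (male and female glands equal numbers), homogenized in 0.32 M sucrose/aprotinin, 4000g pellet, diluted 15-fold in 10 mM Hepes, 0.2% BSA, pH 7.6. Filtration onto PEI-treated glass filters, scintillation counting. IC50 in nM, duplicate, n = 1.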

Structure (SMILES)	IC50 [7]	also measured
CC(=O)Nc1ccc(C[C@H](NC(=O)[C@H](CO)NC(=O)[C@@H](Cc2cccnc2)NC(=O)[C@H](NC(=O)c2c[nH]nc2N)NC(=O)[C@@H](Cc2ccc3ccccc3c2)NC(C)=O)C(=O)N[C@H](Cc2ccc(NC(C)=O)cc2)C(=O)N[C@@H](CC(C)C)C(=O)N[C@@H](CCCCNC(C)C)C(=O)N2CCC[C@@H]2C(=O)N[C@H](C)C(N)=O)cc1		ov. rat/total (Rattus norvegicus [1]): inactive
CN[C@@H](NC(=O)[C@H]1CCCN1C(=O)[C@H](CCCCNC(C)C)NC(=O)[C@H](CC(C)C)NC(=O)[C@@H](Cc1ccc(NC(C)=O)cc1)NC(=O)[C@H](Cc1ccc(NC(C)=O)cc1)NC(=O)[C@H](CO)NC(=O)[C@@H](Cc1cccnc1)NC(=O)[C@@H](Cc1ccc(Cl)cc1)NC(=O)[C@@H](Cc1ccc2ccccc2c1)NC(C)=O)C(N)=O		ov. rat/total (Rattus norvegicus [2]): inactive; ov. rat/total (Rattus norvegicus [3]): Active
CC(=O)Nc1ccc(C[C@H](NC(=O)[C@H](CO)NC(=O)[C@@H](Cc2cccnc2)NC(=O)[C@@H](Cc2ccc(Cl)cc2)NC(=O)[C@@H](Cc2ccc3ccccc3c2)NC(C)=O)C(=O)N[C@H](Cc2ccc(NC(C)=O)cc2)C(=O)N[C@@H](CC(C)C)C(=O)N[C@@H](CCCCNC(C)C)C(=O)N2CCC[C@@H]2C(=O)N[C@@H](C)C(N)=O)cc1		ov. rat/total (Rattus norvegicus [2]): inactive; ov. rat/total (Rattus norvegicus [3]): Active
CC(=O)Nc1ccc(C[C@H](NC(=O)[C@@H](NC=O)NC(=O)[C@@H](Cc2cccnc2)NC(=O)[C@@H](Cc2ccc(Cl)cc2)NC(=O)[C@@H](Cc2ccc3ccccc3c2)NC(C)=O)C(=O)N[C@H](Cc2ccc(NC(C)=O)cc2)C(=O)N[C@@H](CC(C)C)C(=O)N[C@@H](CCCCNC(C)C)C(=O)N2CCC[C@@H]2C(=O)N[C@H](C)C(N)=O)cc1 (single isomer, unassigned)		ov. rat/total (Rattus norvegicus [4]): Active
CC(=O)Nc1ccc(C[C@H](NC(=O)[C@H](CO)NC(=O)[C@@H](NC(=O)c2ccncc2)NC(=O)[C@@H](Cc2ccc(Cl)cc2)NC(=O)[C@@H](Cc2ccc3ccccc3c2)NC(C)=O)C(=O)N[C@H](Cc2ccc(NC(C)=O)cc2)C(=O)N[C@@H](CC(C)C)C(=O)N[C@@H](CCCCNC(C)C)C(=O)N2CCC[C@@H]2C(=O)N[C@H](C)C(N)=O)cc1 (single isomer, unassigned)		ov. rat/total (Rattus norvegicus [5]): Partially active; ov. rat/total (Rattus norvegicus [6]): Active
CC(=O)Nc1ccc(C[C@H](NC(=O)[C@H](CO)NC(=O)[C@@H](Cc2cccnc2)NC(=O)[C@@H](Cc2ccc(Cl)cc2)NC(=O)[C@@H](NC(C)=O)NC(=O)c2ccc3ccccc3c2)C(=O)N[C@H](Cc2ccc(NC(C)=O)cc2)C(=O)N[C@@H](CC(C)C)C(=O)N[C@@H](CCCCNC(C)C)C(=O)N2CCC[C@H]2C(=O)N[C@H](C)C(N)=O)cc1	3 nM	
CC(=O)Nc1ccc(C[C@H](NC(=O)[C@H](CO)NC(=O)[C@@H](Cc2cccnc2)NC(=O)[C@H](NC(=O)c2cn[nH]c2N)NC(=O)[C@@H](Cc2ccc3ccccc3c2)NC(C)=O)C(=O)N[C@H](Cc2ccc(NC(C)=O)cc2)C(=O)N[C@@H](CC(C)C)C(=O)N[C@@H](CCCCNC(C)C)C(=O)N2CCC[C@H]2C(=O)N[C@H](C)C(N)=O)cc1	2500 nM	
CN[C@@H](NC(=O)[C@@H]1CCCN1C(=O)[C@H](CCCCNC(C)C)NC(=O)[C@H](CC(C)C)NC(=O)[C@@H](Cc1ccc(NC(C)=O)cc1)NC(=O)[C@H](Cc1ccc(NC(C)=O)cc1)NC(=O)[C@H](CO)NC(=O)[C@@H](Cc1cccnc1)NC(=O)[C@@H](Cc1ccc(Cl)cc1)NC(=O)[C@@H](Cc1ccc2ccccc2c1)NC(C)=O)C(N)=O	0.9 nM	
CC(=O)Nc1ccc(C[C@H](NC(=O)[C@@H](NC(=O)CO)NC(=O)[C@@H](Cc2cccnc2)NC(=O)[C@@H](Cc2ccc(Cl)cc2)NC(=O)[C@@H](Cc2ccc3ccccc3c2)NC(C)=O)C(=O)N[C@H](Cc2ccc(NC(C)=O)cc2)C(=O)N[C@@H](CC(C)C)C(=O)N[C@@H](CCCCNC(C)C)C(=O)N2CCC[C@H]2C(=O)N[C@H](C)C(N)=O)cc1 (single isomer, unassigned)	0.056 nM	
CC(=O)Nc1ccc(C[C@H](NC(=O)[C@H](CO)NC(=O)[C@@H](Cc2cccnc2)NC(=O)[C@@H](Cc2ccc(Cl)cc2)NC(=O)[C@@H](Cc2ccc3ccccc3c2)NC(C)=O)C(=O)N[C@@H](C(=O)N[C@@H](CC(C)C)C(=O)N[C@@H](CCCCNC(C)C)C(=O)N2CCC[C@@H]2C(=O)N[C@H](C)C(N)=O)N(C)C(=O)c2ccc(NC(C)=O)cc2)cc1 (mixture of isomers)		ov. rat/total (Rattus norvegicus [5]): Partially active
CC(=O)Nc1ccc(C[C@H](NC(=O)[C@H](CO)NC(=O)[C@@H](Cc2cccnc2)NC(=O)[C@@H](Cc2ccc(Cl)cc2)NC(=O)[C@H](NC(C)=O)NC(=O)c2ccc3ccccc3c2)C(=O)N[C@H](Cc2ccc(NC(C)=O)cc2)C(=O)N[C@@H](CC(C)C)C(=O)N[C@@H](CCCCNC(C)C)C(=O)N2CCC[C@H]2C(=O)N[C@H](C)C(N)=O)cc1	0.88 nM	

Now from value to compound, other results behind:

IC50 [7]	Structure (SMILES)	also measured
0.74 nM	CC(=O)Nc1ccc(C[C@H](NC(=O)[C@H](CO)NC(=O)[C@@H](Cc2cccnc2)NC(=O)[C@@H](Cc2ccc(Cl)cc2)NC(=O)[C@@H](Cc2ccc3ccccc3c2)NC(C)=O)C(=O)N[C@H](Cc2ccc(NC(C)=O)cc2)C(=O)N[C@@H](CC(C)C)C(=O)NC(NC(=O)CNC(=N)N)C(=O)N2CCC[C@H]2C(=O)N[C@H](C)C(N)=O)cc1 (stereo not given in full)	
0.62 nM	CC(=O)Nc1ccc(C[C@H](NC(=O)[C@H](CO)NC(=O)[C@@H](Cc2cccnc2)NC(=O)[C@@H](Cc2ccc(Cl)cc2)NC(=O)[C@@H](Cc2ccc3ccccc3c2)NC(C)=O)C(=O)N[C@H](Cc2ccc(NC(C)=O)cc2)C(=O)N[C@@H](CC(C)C)C(=O)N[C@@H](CCCCNC(C)C)C(=O)N2CCC[C@H]2C(=O)N[C@@H](NC=O)C(N)=O)cc1 (single isomer, unassigned)	
0.53 nM	CC(=O)Nc1ccc(C[C@H](NC(=O)[C@H](CO)NC(=O)[C@@H](Cc2cccnc2)NC(=O)[C@@H](Cc2ccc(Cl)cc2)NC(=O)[C@@H](Cc2ccc3ccccc3c2)NC(C)=O)C(=O)N[C@H](Cc2ccc(NC(C)=O)cc2)C(=O)N[C@H](C(=O)N[C@@H](CCCCNC(C)C)C(=O)N2CCC[C@H]2C(=O)N[C@H](C)C(N)=O)N(C)C(=O)C(C)C)cc1	
2000 nM	CC(=O)Nc1ccc(C[C@H](NC(=O)[C@H](CO)NC(=O)[C@@H](Cc2cccnc2)NC(=O)[C@@H](NC(=O)c2cnccn2)NC(=O)[C@@H](Cc2ccc3ccccc3c2)NC(C)=O)C(=O)N[C@H](Cc2ccc(NC(C)=O)cc2)C(=O)N[C@@H](CC(C)C)C(=O)N[C@@H](CCCCNC(C)C)C(=O)N2CCC[C@H]2C(=O)N[C@H](C)C(N)=O)cc1	
0.3 nM	CC(=O)Nc1ccc(C[C@H](NC(=O)[C@H](NC(=O)CO)NC(=O)[C@@H](Cc2cccnc2)NC(=O)[C@@H](Cc2ccc(Cl)cc2)NC(=O)[C@@H](Cc2ccc3ccccc3c2)NC(C)=O)C(=O)N[C@H](Cc2ccc(NC(C)=O)cc2)C(=O)N[C@@H](CC(C)C)C(=O)N[C@@H](CCCCNC(C)C)C(=O)N2CCC[C@H]2C(=O)N[C@H](C)C(N)=O)cc1 (single isomer, unassigned)	
220 nM	CC(=O)Nc1ccc(C[C@H](NC(=O)[C@H](CO)NC(=O)[C@H](NC(=O)c2ccncc2)NC(=O)[C@@H](Cc2ccc(Cl)cc2)NC(=O)[C@@H](Cc2ccc3ccccc3c2)NC(C)=O)C(=O)N[C@H](Cc2ccc(NC(C)=O)cc2)C(=O)N[C@@H](CC(C)C)C(=O)N[C@@H](CCCCNC(C)C)C(=O)N2CCC[C@H]2C(=O)N[C@H](C)C(N)=O)cc1 (single isomer, unassigned)	
5.5 nM	CC(=O)Nc1ccc(C[C@H](NC(=O)[C@@H](NC(=O)[C@@H](Cc2cccnc2)NC(=O)[C@@H](Cc2ccc(Cl)cc2)NC(=O)[C@@H](Cc2ccc3ccccc3c2)NC(C)=O)N(C)C=O)C(=O)N[C@H](Cc2ccc(NC(C)=O)cc2)C(=O)N[C@@H](CC(C)C)C(=O)N[C@@H](CCCCNC(C)C)C(=O)N2CCC[C@H]2C(=O)N[C@H](C)C(N)=O)cc1 (single isomer, unassigned)	
0.76 nM	CC(=O)Nc1ccc(C[C@H](NC(=O)[C@H](CO)NC(=O)[C@H](NC(=O)c2cccnc2)NC(=O)[C@@H](Cc2ccc(Cl)cc2)NC(=O)[C@@H](Cc2ccc3ccccc3c2)NC(C)=O)C(=O)N[C@H](Cc2ccc(NC(C)=O)cc2)C(=O)N[C@@H](CC(C)C)C(=O)N[C@@H](CCCCNC(C)C)C(=O)N2CCC[C@H]2C(=O)N[C@H](C)C(N)=O)cc1	
2 nM	CC(=O)Nc1ccc(C[C@H](NC(=O)[C@H](CO)NC(=O)[C@@H](Cc2cccnc2)NC(=O)[C@@H](Cc2ccc(Cl)cc2)NC(=O)[C@@H](Cc2ccc3ccccc3c2)NC(C)=O)C(=O)N[C@H](Cc2ccc(NC(C)=O)cc2)C(=O)N[C@@H](CNC(=O)C(C)C)C(=O)N[C@@H](CCCCNC(C)C)C(=O)N2CCC[C@H]2C(=O)N[C@H](C)C(N)=O)cc1	
> 1000 nM	CC(=O)Nc1ccc(C[C@H](NC(=O)[C@H](CO)NC(=O)[C@@H](Cc2cccnc2)NC(=O)[C@@H](NC(=O)c2cn[nH]c2N)NC(=O)[C@@H](Cc2ccc3ccccc3c2)NC(C)=O)C(=O)N[C@H](Cc2ccc(NC(C)=O)cc2)C(=O)N[C@@H](CC(C)C)C(=O)N[C@@H](CCCCNC(C)C)C(=O)N2CCC[C@H]2C(=O)N[C@H](C)C(N)=O)cc1 (single isomer, unassigned)	
0.3 nM	CC(=O)Nc1ccc(C[C@@H](NC(=O)[C@H](NC(=O)c2ccc(O)cc2)NC(=O)[C@H](CO)NC(=O)[C@@H](Cc2cccnc2)NC(=O)[C@@H](Cc2ccc(Cl)cc2)NC(=O)[C@@H](Cc2ccc3ccccc3c2)NC(C)=O)C(=O)N[C@@H](CC(C)C)C(=O)N[C@@H](CCCCNC(C)C)C(=O)N2CCC[C@H]2C(=O)N[C@H](C)C(N)=O)cc1	
